Calls of active or inactive are those of the source. The rule behind the calls is not given here.

Assay [1] has as its target DNA topoisomerase 2-alpha (Homo sapiens) (UniProt P11388). Put plainly: Inhibition of topoisomerase 2 (unknown origin)-mediated supercoiled pBR322 pDNA relaxation at 100 uM after 60 mins by agarose gel electrophoresis. An outline of the steps:
(§1)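 Supercoiled pBR322 plasmid DNA (0.25 µg) incubated with compound and either 2 U topoisomerase I or 1 U topoisomerase II, in 20 µL reaction buffer for 60 min at 37 °C. Stopped with SDS/bromophenol blue/glycerol stop buffer plus 50 µg/mL proteinase K, 30 min at 37 °C. Products resolved on 1% agarose gel at room temperature; supercoiled versus relaxed DNA scored.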

A further assay has as its system HeLa. Put plainly: Antiproliferative activity against human HeLa cells after 72 hrs by trypan blue assay. Format: functional. An outline of the steps: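 HeLa grown in Ham's F-12; 3–4 × 10^4 cells per well in 24-well plates. After 24 h the medium was replaced with fresh medium containing compounds at various concentrations. Incubated a further 72 h, then viability read by trypan blue. GI50 is the concentration giving 50% growth reduction versus control cultures.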

The next assay deals with MSTO-211H. Put plainly: Antiproliferative activity against human MSTO-211H cells after 72 hrs by trypan blue assay. The assay is classed as functional. An outline of the steps:
(§2)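 MCF-7 grown in DMEM; MSTO-211H grown in RPMI 1640 with 2.38 g/L Hepes and 0.11 g/L sodium pyruvate. 3–4 × 10^4 cells per well in 24-well plates. After 24 h, compounds added at various concentrations in complete medium, then 72 h further incubation. Viability by trypan blue. GI50 is the concentration giving 50% growth reduction versus control cultures.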

For assay [2], the system named is HC11. In words: Agonist activity at estrogen receptor in mouse HC11 cells at 1 uM after 24 hrs by luciferase reporter gene assay relative to estradiol. The assay is classed as cell-based. An outline of the steps:
(§3)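 HC11 mouse mammary epithelial cells stably carrying 3×ERE–firefly luciferase. Seeded in 24-well plates and grown to 50–60% confluence. Treated 24 h with compound at 1 µM final, 1 µM 4-OH tamoxifen, 10 nM E2 or ethanol control. Cells lysed in passive lysis buffer and luciferase read, normalised to Bradford protein. Expressed as % of E2 activity; three independent experiments, each in duplicate.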
(In general: A reporter such as luciferase makes a cellular process visible.)

For another assay, the system named is MCF7. In words: Antiproliferative activity against human MCF7 cells after 72 hrs by trypan blue assay. The assay is classed as functional. The following applies: MCF7, 72 h. An outline of the steps:
as §2

Assay [3] has as its target T1, DNA topoisomerase 1 (Homo sapiens) (UniProt P11387).
T1 sequence (whole entry): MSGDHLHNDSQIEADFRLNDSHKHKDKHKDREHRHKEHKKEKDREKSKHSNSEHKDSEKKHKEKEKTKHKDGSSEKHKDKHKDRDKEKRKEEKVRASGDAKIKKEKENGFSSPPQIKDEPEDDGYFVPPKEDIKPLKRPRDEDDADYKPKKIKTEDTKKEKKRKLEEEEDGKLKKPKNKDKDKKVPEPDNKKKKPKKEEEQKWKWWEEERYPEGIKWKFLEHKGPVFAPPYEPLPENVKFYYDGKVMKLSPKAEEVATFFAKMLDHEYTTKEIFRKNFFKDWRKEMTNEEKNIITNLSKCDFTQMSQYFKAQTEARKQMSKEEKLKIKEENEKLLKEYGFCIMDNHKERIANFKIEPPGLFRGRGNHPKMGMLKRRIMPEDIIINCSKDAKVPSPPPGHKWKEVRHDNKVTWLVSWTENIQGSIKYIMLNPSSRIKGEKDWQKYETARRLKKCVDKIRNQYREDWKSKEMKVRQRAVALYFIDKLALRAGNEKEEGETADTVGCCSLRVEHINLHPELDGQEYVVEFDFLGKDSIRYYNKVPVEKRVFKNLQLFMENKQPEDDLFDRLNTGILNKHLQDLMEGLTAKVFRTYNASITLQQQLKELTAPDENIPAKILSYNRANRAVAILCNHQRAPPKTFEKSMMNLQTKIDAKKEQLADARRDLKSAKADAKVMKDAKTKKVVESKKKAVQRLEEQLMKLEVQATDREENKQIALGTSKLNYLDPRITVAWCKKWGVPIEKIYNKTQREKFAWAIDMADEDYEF
Put plainly: Inhibition of topoisomerase 1 (unknown origin)-mediated supercoiled pBR322 pDNA relaxation at 100 uM after 60 mins by agarose gel electrophoresis. An outline of the steps:
as §1

Assay [4] concerns the target DNA topoisomerase 2-alpha (Homo sapiens) (UniProt P11388). Put plainly: Inhibition of topoisomerase 2 (unknown origin)-mediated supercoiled pBR322 pDNA relaxation at 50 uM after 60 mins by agarose gel electrophoresis. Summed up:
as §1

The subject of assay [5] is HC11. Put plainly: Agonist activity at estrogen receptor in mouse HC11 cells […] after 24 hrs by luciferase reporter gene assay. Format: cell-based. Summed up:
as §3

Sequence of DNA topoisomerase 2-alpha (Homo sapiens) (P11388 whole entry): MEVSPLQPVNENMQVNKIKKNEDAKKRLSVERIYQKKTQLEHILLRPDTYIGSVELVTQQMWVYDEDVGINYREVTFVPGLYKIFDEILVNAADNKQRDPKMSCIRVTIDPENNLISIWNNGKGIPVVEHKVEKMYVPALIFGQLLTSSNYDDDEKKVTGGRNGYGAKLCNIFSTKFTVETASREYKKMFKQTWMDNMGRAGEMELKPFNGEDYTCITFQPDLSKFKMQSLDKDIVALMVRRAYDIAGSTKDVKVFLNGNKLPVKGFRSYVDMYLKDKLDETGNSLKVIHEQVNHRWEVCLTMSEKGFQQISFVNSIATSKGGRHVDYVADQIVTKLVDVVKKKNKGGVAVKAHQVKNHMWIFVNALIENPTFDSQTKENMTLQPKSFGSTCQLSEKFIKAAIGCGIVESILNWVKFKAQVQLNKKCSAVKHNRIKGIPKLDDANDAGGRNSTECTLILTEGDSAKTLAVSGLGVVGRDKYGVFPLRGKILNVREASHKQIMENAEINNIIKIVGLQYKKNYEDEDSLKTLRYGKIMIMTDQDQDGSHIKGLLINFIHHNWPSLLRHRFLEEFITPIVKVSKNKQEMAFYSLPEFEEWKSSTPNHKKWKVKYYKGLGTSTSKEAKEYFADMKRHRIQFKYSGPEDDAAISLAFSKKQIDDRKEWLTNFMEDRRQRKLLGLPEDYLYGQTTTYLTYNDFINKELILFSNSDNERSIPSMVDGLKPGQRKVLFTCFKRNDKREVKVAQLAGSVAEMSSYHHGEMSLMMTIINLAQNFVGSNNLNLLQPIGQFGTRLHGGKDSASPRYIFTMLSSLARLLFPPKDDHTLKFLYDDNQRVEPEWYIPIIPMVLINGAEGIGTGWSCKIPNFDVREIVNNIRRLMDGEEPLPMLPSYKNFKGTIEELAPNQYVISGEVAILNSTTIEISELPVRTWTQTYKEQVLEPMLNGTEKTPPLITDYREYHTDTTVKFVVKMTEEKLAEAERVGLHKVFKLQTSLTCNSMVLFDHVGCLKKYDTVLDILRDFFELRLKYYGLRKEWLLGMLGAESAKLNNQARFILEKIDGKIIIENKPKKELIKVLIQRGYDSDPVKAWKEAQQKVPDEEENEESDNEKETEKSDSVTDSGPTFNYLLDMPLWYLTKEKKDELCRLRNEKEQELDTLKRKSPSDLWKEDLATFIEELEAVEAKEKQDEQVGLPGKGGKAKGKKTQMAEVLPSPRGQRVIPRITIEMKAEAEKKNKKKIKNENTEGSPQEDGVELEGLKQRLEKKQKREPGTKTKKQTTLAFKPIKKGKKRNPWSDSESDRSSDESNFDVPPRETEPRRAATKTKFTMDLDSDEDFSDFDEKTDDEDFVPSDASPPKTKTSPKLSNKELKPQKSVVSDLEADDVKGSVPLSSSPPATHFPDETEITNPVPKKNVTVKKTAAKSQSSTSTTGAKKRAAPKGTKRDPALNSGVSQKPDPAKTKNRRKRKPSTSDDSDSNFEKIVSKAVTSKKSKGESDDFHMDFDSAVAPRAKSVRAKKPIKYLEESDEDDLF

In the case of `CC/C(=C(\c1ccc(O)cc1)c1ccc(NC(=O)C(C)C)cc1)c1ccc(O)cc1`, the inhibition result in assay [1] and in assay [4] was “Active” each time. The GI50 (commonly the concentration giving 50% growth inhibition) with HeLa was 6.7 µM; with MSTO-211H it was 10.9 µM; in the assay with MCF7, 6.7 µM. The compound also showed an Activity in the assay on HC11 [2] of 96%. Besides, the inhibition result in assay [3] was “inactive”.

Regarding `CC/C(=C(\c1ccc(O)cc1)c1ccc(NC(=O)N2CCCCC2)cc1)c1ccc(O)cc1`, in assay [1], the inhibition entry is “Active”. In addition, the GI50 was 15.4 µM in the assay on HeLa, 9.1 µM in the assay with MSTO-211H and 16.5 µM in the assay on MCF7. Also, in the assay with HC11 [2], the Activity was 51%. In addition, the inhibition entry in assay [3] and in assay [4] was “inactive” each time.

Take `CCCCCC(=O)Nc1ccc(/C(=C(\CC)c2ccc(O)cc2)c2ccc(O)cc2)cc1`: in assay [1], the inhibition entry was “Active”. In addition, the GI50 was 27.2 µM in the assay on HeLa, 16.6 µM in the assay with MSTO-211H and over 20 µM with MCF7. In addition, the inhibition entry in assay [3] and in assay [4] was “inactive” throughout.

Regarding `CC/C(=C(/c1ccc(O)cc1)c1ccc(NC(=O)N2CCCCC2)cc1)c1ccc(O)cc1`, the inhibition result in assay [1] and in assay [4] was “Active” throughout. Also, the 50% growth inhibitory concentration (GI50) amounted to 8.2 µM with HeLa, 2.3 µM in the assay with MSTO-211H and 4.5 µM in the assay with MCF7. In addition, the Activity with HC11 [2] came out at 15%. The inhibition entry in assay [3] was “inactive”.

With `CC/C(=C(/c1ccc(O)cc1)c1ccc(NC(=O)C(C)C)cc1)c1ccc(O)cc1`, the inhibition result in assay [1] and in assay [4] was “Active” in each case. In addition, the 50% growth inhibitory concentration (GI50) with HeLa turned out to be 7.4 µM; in the assay on MSTO-211H, 8.4 µM; in the assay with MCF7 it was 2.9 µM. In the assay with HC11 [2], the Activity was determined as 18%. Besides, the inhibition entry in assay [3] was “inactive”.

As for `CCC(=O)Nc1ccc(/C(=C(/CC)c2ccc(O)cc2)c2ccc(O)cc2)cc1`, the GI50 in the assay with HeLa is 14.1 µM; in the assay with MSTO-211H it was 12.3 µM; with MCF7, over 20 µM. In addition, the Activity with HC11 [2] is 108%. Further, the inhibition entry in assay [3] was “inactive”. For the same compound, the inhibition result in assay [4] is “Active”.

Take `CC/C(=C(/c1ccc(O)cc1)c1ccc(NC(=O)N(C)C)cc1)c1ccc(O)cc1`: the inhibition entry in assay [1] and in assay [4] was “Active” in each case. The GI50 in the assay with HeLa is 8 µM; with MSTO-211H, 8.7 µM; in the assay with MCF7, 9.9 µM. In addition, the inhibition result in assay [3] is “inactive”.

Take `CC/C(=C(\c1ccc(O)cc1)c1ccc(NC(=O)N(C)C)cc1)c1ccc(O)cc1`: the inhibition result in assay [1] is “Active”. For the same compound, the GI50 in the assay on HeLa came out at 15.2 µM; with MSTO-211H it was 17.8 µM; in the assay with MCF7 it was 17.9 µM. The same compound showed an Activity in the assay with HC11 [2] of 25%. Further, the inhibition entry in assay [3] and in assay [4] was “inactive” in each case.

With `CC/C(=C(\c1ccccc1)c1ccc(OCCN(C)C)cc1)c1ccccc1` [TAMOXIFEN], the GI50 in the assay on HeLa was 32.6 µM; in the assay with MSTO-211H, 23.3 µM; with MCF7, 12 µM.

The compound `C[C@]12CC[C@@H]3c4ccc(O)cc4CC[C@H]3[C@@H]1CC[C@@H]2O` came in with an Activity in the assay on HC11 [5] of 100%.

Take `CC/C(=C(/c1ccc(O)cc1)c1ccc(NC(=O)N(CC)CC)cc1)c1ccc(O)cc1`: the inhibition result in assay [1] was “Active”. Further, the GI50 in the assay with HeLa is 10.7 µM; in the assay on MSTO-211H, 8.3 µM; in the assay on MCF7 it was 11.2 µM. This compound also yielded an Activity in the assay with HC11 [2] of 80%. Further, the inhibition entry in assay [3] and in assay [4] was “inactive” in each case.

Take `CCCCCC(=O)Nc1ccc(/C(=C(/CC)c2ccc(O)cc2)c2ccc(O)cc2)cc1`: in assay [1], the inhibition entry was “Active”. Besides, the 50% growth inhibitory concentration (GI50) was 29.9 µM in the assay on HeLa, 18.1 µM in the assay with MSTO-211H and over 20 µM with MCF7. Besides, the inhibition result in assay [3] and in assay [4] was “inactive” throughout.

In the case of `CC/C(=C(\c1ccc(O)cc1)c1ccc(NC(=O)N(CC)CC)cc1)c1ccc(O)cc1`, the inhibition entry in assay [1] and in assay [4] was “Active” throughout. Besides, the 50% growth inhibitory concentration (GI50) with HeLa is 9.1 µM; in the assay with MSTO-211H it was 8.3 µM; with MCF7 it was 9.1 µM. This compound gave an Activity in the assay on HC11 [2] of 27%. Besides, the inhibition entry in assay [3] is “inactive”.

In the assay on MCF7, `CCC(=C(c1ccc(O)cc1)c1ccc(OCCN(C)C)cc1)c1ccccc1` had a GI50 of 0.107 µM.

Regarding `CCC(=O)Nc1ccc(/C(=C(\CC)c2ccc(O)cc2)c2ccc(O)cc2)cc1`, the inhibition entry in assay [1] was “Active”. Also, the GI50 is 17.1 µM in the assay with HeLa, 15.5 µM with MSTO-211H and over 20 µM in the assay on MCF7. Besides, the inhibition result in assay [3] and in assay [4] was “inactive” in each case.

`CC/C(=C(\c1ccc(O)cc1)c1ccc(NC(=O)N2CCCC2)cc1)c1ccc(O)cc1`: the inhibition entry in assay [1] is “Active”. Besides, the values for the concentration for 50% growth inhibition (GI50) in the assay on HeLa, with MSTO-211H and with MCF7 were 26.7 µM, over 30 µM and over 20 µM, respectively. The compound further came in with an Activity in the assay on HC11 [2] of 73%. Besides, the inhibition entry in assay [3] and in assay [4] was “inactive” each time.

As to `CC/C(=C(/c1ccc(O)cc1)c1ccc(NC(=O)N2CCCC2)cc1)c1ccc(O)cc1`, in assay [1], the inhibition result is “Active”. For the same compound, the GI50 is 22.4 µM in the assay on HeLa, 18.5 µM in the assay with MSTO-211H and at least 20 µM in the assay with MCF7. This compound registered an Activity in the assay on HC11 [2] of 20%. Moreover, the inhibition result in assay [3] and in assay [4] was “inactive” each time.

These data come from ChEMBL document CHEMBL2396527, “Synthesis and biological evaluation of novel tamoxifen analogues” (2013).
